From ChEMBL document CHEMBL4346684, “Synthesis and structure-bactericidal activity relationships of non-ketolides: 9-Oxime clarithromycin 11,12-cyclic carbonate featured with three-to eight-atom-length spacers at 3-OH” (Eur J Med Chem, 2019)
≈ marks a conversion by molar mass, not a printed value. Calls of active or inactive are those of the source. The calls are words filed in the database; no cut-off is given here.

Key:
Staphylococcus aureus [1] = assay: Antimicrobial activity against constitutively erythromycin resistant and methicillin resistant Staphylococcus aureus PU20 expressing c-ermC incubated in CAMHB medium for 20 hrs by two-fold microbroth dilution method; assay type: functional; details: PU20, 20 h
Method in brief: (§1)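 Purified fresh Staphylococcus isolate at about 5×10^5 CFU/ml final in CAMHB, 35 °C for 20 h. Each run included ATCC strains and reference antibiotics as QC, plus an antibiotic-free growth control.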

Streptococcus pyogenes [2] = assay: Antimicrobial activity against inducibly erythromycin resistant Streptococcus pyogenes 01-968 expressing i-ermA incubated in CAMHB medium for 20 to 24 hrs by two-fold microbroth dilution method; assay type: functional
Streptococcus pneumoniae [3] = assay: Antimicrobial activity against mef-encoded erythromycin resistant Streptococcus pneumoniae PU09 incubated in CAMHB medium for 20 to 24 hrs by two-fold microbroth dilution method; assay type: functional
Streptococcus pneumoniae [4] = assay: Bactericidal activity against erythromycin-susceptible Streptococcus pneumoniae ATCC 49619 assessed as reduction in colony formation incubated in CAMHB medium for 20 to 24 hrs followed by 24 hrs subculturing in the medium without test compound; assay type: functional
Streptococcus pneumoniae [5] = assay: Ratio of MBC to MIC for erythromycin-susceptible Streptococcus pneumoniae ATCC 49619; assay type: functional
Moraxella catarrhalis [6] = assay: Ratio of MBC to MIC for erythromycin-susceptible Moraxella catarrhalis 13L332; assay type: functional
Moraxella catarrhalis [7] = assay: Bactericidal activity against erythromycin-susceptible Moraxella catarrhalis 13L332 assessed as reduction in colony formation incubated in CAMHB medium for 20 hrs followed by 24 hrs subculturing in the medium without test compound; assay type: functional
Streptococcus pyogenes [8] = assay: Ratio of MBC to MIC for inducibly erythromycin resistant Streptococcus pyogenes 01-968 expressing i-ermA; assay type: functional
Staphylococcus aureus [9] = assay: Antimicrobial activity against inducibly erythromycin-resistant and methicillin resistant Staphylococcus aureus PU32 expressing i-ermA incubated in CAMHB medium for 20 hrs by two-fold microbroth dilution method; assay type: functional; details: PU32, 20 h; method in brief: as §1
Streptococcus pyogenes [10] = assay: Bactericidal activity against inducibly erythromycin resistant Streptococcus pyogenes 01-968 expressing i-ermA assessed as reduction in colony formation incubated in CAMHB medium for 20 to 24 hrs followed by 24 hrs subculturing in the medium without test compound; assay type: functional
Staphylococcus aureus [11] = assay: Bactericidal activity against constitutively erythromycin resistant and methicillin-resistant Staphylococcus aureus PU20 expressing c-ermC assessed as reduction in colony formation incubated in CAMHB medium for 20 hrs followed by 24 hrs subculturing in the medium without test compound; assay type: functional
Staphylococcus aureus [12] = assay: Ratio of MBC to MIC for constitutively erythromycin resistant and methicillin-resistant Staphylococcus aureus PU20 expressing c-ermC; assay type: functional
Moraxella catarrhalis [13] = assay: Antimicrobial activity against erythromycin-susceptible Moraxella catarrhalis 13L332 incubated in CAMHB medium for 20 hrs by two-fold microbroth dilution method; assay type: functional; details: 13L332, 20 h
Method in brief: (§2)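 Clinical isolates and ATCC strains, purified by plate activation and used fresh; inoculum about 5×10^5 CFU/ml final. Grown in CAMHB at 35 °C for 20 h.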

Streptococcus pneumoniae [14] = assay: Bactericidal activity against mef-encoded erythromycin resistant Streptococcus pneumoniae PU09 assessed as reduction in colony formation incubated in CAMHB medium for 20 to 24 hrs followed by 24 hrs subculturing in the medium without test compound; assay type: functional
Streptococcus pneumoniae [15] = assay: Antimicrobial activity against erythromycin-susceptible Streptococcus pneumoniae ATCC 49619 incubated in CAMHB medium for 20 to 24 hrs by two-fold microbroth dilution method; assay type: functional
Staphylococcus aureus [16] = assay: Bactericidal activity against inducibly erythromycin-resistant and methicillin resistant Staphylococcus aureus PU32 expressing i-ermA assessed as reduction in colony formation incubated in CAMHB medium for 20 hrs followed by 24 hrs subculturing in the medium without test compound; assay type: functional
Staphylococcus aureus [17] = assay: Ratio of MBC to MIC for inducibly erythromycin-resistant and methicillin resistant Staphylococcus aureus PU32 expressing i-ermA; assay type: functional
Staphylococcus aureus [18] = assay: Antimicrobial activity against inducibly erythromycin-resistant Staphylococcus aureus PU32 expressing i-ermA incubated in CAMHB medium for 20 hrs by two-fold microbroth dilution method; assay type: functional; details: PU32, 20 h
Method in brief: (§3)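 Purified fresh Staphylococcus isolate at about 5×10^5 CFU/ml final in CAMHB, 35 °C for 20 h. […] Each run included ATCC strains and reference antibiotics as QC, plus an antibiotic-free growth control.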

Streptococcus pneumoniae [19] = assay: Ratio of MBC to MIC for mef-encoded erythromycin resistant Streptococcus pneumoniae PU09; assay type: functional
Staphylococcus aureus [20] = assay: Antimicrobial activity against constitutively erythromycin resistant Staphylococcus aureus PU20 expressing c-ermC incubated in CAMHB medium for 20 hrs by two-fold microbroth dilution method; assay type: functional; details: PU20, 20 h; method in brief: as §3
Staphylococcus aureus [21] = assay: Antimicrobial activity against inducibly erythromycin resistant Staphylococcus aureus PU64 expressing i-ermA incubated in CAMHB medium for 20 hrs by two-fold microbroth dilution method; assay type: functional; details: PU64, 20 h; method in brief: as §3
Streptococcus pneumoniae [22] = assay: Antimicrobial activity against constitutively erythromycin resistant Streptococcus pneumoniae PU27 expressing c-erm incubated in CAMHB medium for 20 to 24 hrs by two-fold microbroth dilution method; assay type: functional
Method in brief: (§4)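 Purified fresh Streptococcus isolate at about 5×10^5 CFU/ml final in CAMHB with 5% horse serum, 35 °C for 20–24 h. […] Each run included ATCC strains and reference antibiotics as QC, plus an antibiotic-free growth control.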

Streptococcus pyogenes [23] = assay: Antimicrobial activity against erythromycin-susceptible Streptococcus pyogenes A3 incubated in CAMHB medium for 20 to 24 hrs by two-fold microbroth dilution method; assay type: functional
Streptococcus pyogenes [24] = assay: Antimicrobial activity against constitutively erythromycin resistant Streptococcus pyogenes A2 expressing c-erm incubated in CAMHB medium for 20 to 24 hrs by two-fold microbroth dilution method; assay type: functional; method in brief: as §4
Streptococcus pneumoniae [25] = assay: Bactericidal activity against mef-encoded erythromycin resistant Streptococcus pneumoniae PU09 at 1 to 16xMIC incubated for 1 to 24 hrs by broth dilution method; assay type: functional, organism-based
Method in brief: (§5)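 Samples were taken at 1, 2, 4, 6, 8, 12 and 24 h, diluted and subcultured at 35 °C for 20–24 h. Colonies were counted and log CFU plotted against time; detection limit 300 CFU/mL.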

[26] = tested on: Staphylococcus epidermidis; assay: Antimicrobial activity against Staphylococcus epidermidis E1 incubated in CAMHB medium for 20 hrs by two-fold microbroth dilution method; assay type: functional; details: E1, 20 h; method in brief: as §2
Streptococcus pyogenes [27] = assay: Bactericidal activity against inducibly erythromycin resistant Streptococcus pyogenes 01-968 expressing i-ermA at 1XMIC incubated for 12 hrs by broth dilution method; assay type: functional, organism-based; method in brief: as §5
Streptococcus pneumoniae [28] = assay: Bactericidal activity against erythromycin-susceptible Streptococcus pneumoniae ATCC 49619 assessed as log reduction in bacterial CFU at 1 to 16XMIC incubated for 1 to 24 hrs by broth dilution method; assay type: functional
Method in brief: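 Samples taken at 1, 2, 4, 6, 8, 12, 24 h, diluted and plated, colonies counted after 20-24 h at 35 °C; log CFU plotted against time. Detection limit 300 CFU/mL.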

Streptococcus pyogenes [29] = assay: Bactericidal activity against inducibly erythromycin resistant Streptococcus pyogenes 01-968 expressing i-ermA at 1XMIC incubated for 24 hrs by broth dilution method; assay type: functional, organism-based; method in brief: as §5
Staphylococcus aureus [30] = assay: Antimicrobial activity against erythromycin-susceptible Staphylococcus aureus ATCC 29213 incubated in CAMHB medium for 20 hrs by two-fold microbroth dilution method; assay type: functional; details: ATCC 29213, 20 h; method in brief: as §2

SMILES	MIC (Staphylococcus aureus [1]) [µg/mL]	MIC (Streptococcus pyogenes [2]) [µg/mL]	MIC (Streptococcus pneumoniae [3]) [µg/mL]	MBC (Streptococcus pneumoniae [4]) [µg/mL]	Ratio (Streptococcus pneumoniae [5])	Ratio (Moraxella catarrhalis [6])	MBC (Moraxella catarrhalis [7]) [µg/mL]	Ratio (Streptococcus pyogenes [8])	MIC (Staphylococcus aureus [9]) [µg/mL]	MBC (Streptococcus pyogenes [10]) [µg/mL]	MBC (Staphylococcus aureus [11]) [µg/mL]	MIC (Moraxella catarrhalis [13]) [µg/mL]	MBC (Streptococcus pneumoniae [14]) [µg/mL]	MBC (Staphylococcus aureus [16]) [µg/mL]	also measured
CC[C@H]1OC(=O)[C@H](C)[C@@H](OCC#Cc2ccc(C(=O)c3ccccc3)s2)[C@H](C)[C@@H](O[C@@H]2O[C@H](C)C[C@H](N(C)C)[C@H]2O)[C@](C)(OC)C[C@@H](C)/C(=N\OC)[C@H](C)[C@H]2OC(=O)O[C@@]21C	32 (≈ 36.8 µM)	4 (≈ 4.6 µM)	4 (≈ 4.6 µM)	16 (≈ 18.4 µM)	2	2	16 (≈ 18.4 µM)	2	> 256	8 (≈ 9.21 µM)	> 256	8 (≈ 9.21 µM)	8 (≈ 9.21 µM)	> 256	Ratio (Staphylococcus aureus [12]): >8; MIC (Streptococcus pneumoniae [15]): 8 µg/mL (≈ 9.21 µM)
CC[C@H]1OC(=O)[C@H](C)C(=O)[C@H](C)[C@@H](O[C@@H]2O[C@H](C)C[C@H](N(C)C)[C@H]2O)[C@](C)(OC)C[C@@H](C)C(=O)[C@H](C)[C@H]2N(CCCCn3cnc(-c4cccnc4)c3)C(=O)O[C@]12C [TELITHROMYCIN]	> 256	0.031 to 0.062 (≈ 0.0382 to 0.0764 µM)	0.25 to 1 (≈ 0.308 to 1.23 µM)	0.031 to 0.125 (≈ 0.0382 to 0.154 µM)	1 - 4	4	0.5 (≈ 0.616 µM)	4 - 8	0.25 (≈ 0.308 µM)	0.13 to 0.5 (≈ 0.16 to 0.616 µM)	> 256	0.125 (≈ 0.154 µM)	1 to 4 (≈ 1.23 to 4.93 µM)	1 to 2 (≈ 1.23 to 2.46 µM)	Ratio (Staphylococcus aureus [17]): >=4 - 8; MIC (Staphylococcus aureus [18]): 0.125 µg/mL (≈ 0.154 µM); Ratio (Streptococcus pneumoniae [19]): 4 - 8; MIC (Staphylococcus aureus [20]): > 256 µg/mL; MIC (Staphylococcus aureus [21]): 0.125 µg/mL (≈ 0.154 µM); MIC (Streptococcus pneumoniae [22]): ≤ 0.032 µg/mL; MIC (Streptococcus pyogenes [23]): ≤ 0.032 µg/mL; MIC (Streptococcus pyogenes [24]): 32 µg/mL (≈ 39.4 µM); Activity (Streptococcus pneumoniae [25]): Active; MIC [26]: 0.125 µg/mL (≈ 0.154 µM); Activity (Streptococcus pyogenes [27]): Active; Activity (Streptococcus pneumoniae [28]): 3 log10CFU; Activity (Streptococcus pyogenes [29]): inactive; MIC (Staphylococcus aureus [30]): 0.125 µg/mL (≈ 0.154 µM)
